Data on one compound can be found in ChEMBL document CHEMBL5055621, “Synthesis and Characterization of the Novel Rodent-Active and CNS-Penetrant P2X7 Receptor Antagonist Lu AF27139” (J Med Chem, 2021).

In one data set the target is hERG (KCNH2) (Homo sapiens, UniProt Q12809). Kind of data set: Inhibition of human ERG at 30 uM. The gist of the method: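 hERG channel inhibition was measured at 30 μM.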
Data set [1] can be described thus: Metabolic stability in rat hepatocytes assessed as intrinsic clearance at 1 uM measured after 2 hrs. Format: ADME, cell-based, Hepatocyte. Particulars: read-out: CLH (converted); call rule not given here.
Data set [2] is described as follows: Cmax in female mouse at 100 mg/kg, po after 14 days. Particulars: in vivo.
The target in data set [3] is Voltage-dependent L-type calcium channel subunit alpha-1C (Homo sapiens, UniProt Q13936). Kind of data set: Inhibition of human Cav1.2 at 10 uM. Put shortly:
(§1)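 Human Nav1.5, Cav1.2 and KCNQ1/minK channels were tested at 10 μM.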

Data set [4] can be described thus: Inhibition of BzATP-induced current in rat primary microglia cells measured after repeated BzATP treatment at -60 mV at 100 nM by whole cell patch clamp assay relative to control. The format is functional. Put shortly:
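Rat primary microglia were whole-cell patch-clamped at −60 mV (external pH 7.4 with 1.8 mM CaCl2; CsCl/EGTA internal pH 7.2). Currents came from 10 s applications of 300 μM BzATP, applied repeatedly. Compound was applied by gravity via capillary for 60 s, and inhibition was taken relative to the control response.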

Data set [5] is described as follows: Tmax in male rat at 3 mg/kg, po after 7 days. The format is ADME, organism-based. Particulars: in vivo, time 7 day.
Data set [6] in a line: Inhibition of BzATP-induced IL-1beta in rat primary microglia cells primed with LPS measured after repeated BzATP treatment by microplate reader. Format: functional, tissue-based. Put shortly:
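Cortical microglia from rat (P3 pups) or mouse were plated 1 day before assay and primed with 3 EU/mL LPS for 3.5 h. Compound was added for 30 min, then BzATP (1 mM) for 30 min at 37 °C. IL-1β was measured by MesoScale assay, normalised to BCA protein, and given as mean ± SD.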

A further data set has as its target T1, Cytochrome P450 1A2 (Homo sapiens, UniProt P05177).
T1 sequence (P05177 whole entry): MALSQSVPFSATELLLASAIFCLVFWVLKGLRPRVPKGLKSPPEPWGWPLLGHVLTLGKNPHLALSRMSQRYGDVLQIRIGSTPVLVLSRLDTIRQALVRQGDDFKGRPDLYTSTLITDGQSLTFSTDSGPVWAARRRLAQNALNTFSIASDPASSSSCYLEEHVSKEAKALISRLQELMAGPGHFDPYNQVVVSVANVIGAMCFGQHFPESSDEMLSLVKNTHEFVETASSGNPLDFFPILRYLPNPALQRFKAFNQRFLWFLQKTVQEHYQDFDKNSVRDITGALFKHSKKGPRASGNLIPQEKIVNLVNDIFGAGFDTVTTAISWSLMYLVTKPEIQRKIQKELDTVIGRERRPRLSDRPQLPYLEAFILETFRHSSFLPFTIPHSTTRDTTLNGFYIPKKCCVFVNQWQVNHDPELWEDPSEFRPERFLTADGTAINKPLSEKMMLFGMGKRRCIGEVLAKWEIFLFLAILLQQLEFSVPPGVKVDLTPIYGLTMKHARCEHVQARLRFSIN
Kind of data set: Inhibition of CYP1A2 (unknown origin) upto 25 uM. Format: ADME.

In data set [7] the target is Sodium channel protein type 5 subunit alpha (Homo sapiens, UniProt Q14524). Kind of data set: Inhibition of human Nav1.5 at 10 uM. The gist of the method: as §1
Sequence of Sodium channel protein type 5 subunit alpha (Q14524 whole entry): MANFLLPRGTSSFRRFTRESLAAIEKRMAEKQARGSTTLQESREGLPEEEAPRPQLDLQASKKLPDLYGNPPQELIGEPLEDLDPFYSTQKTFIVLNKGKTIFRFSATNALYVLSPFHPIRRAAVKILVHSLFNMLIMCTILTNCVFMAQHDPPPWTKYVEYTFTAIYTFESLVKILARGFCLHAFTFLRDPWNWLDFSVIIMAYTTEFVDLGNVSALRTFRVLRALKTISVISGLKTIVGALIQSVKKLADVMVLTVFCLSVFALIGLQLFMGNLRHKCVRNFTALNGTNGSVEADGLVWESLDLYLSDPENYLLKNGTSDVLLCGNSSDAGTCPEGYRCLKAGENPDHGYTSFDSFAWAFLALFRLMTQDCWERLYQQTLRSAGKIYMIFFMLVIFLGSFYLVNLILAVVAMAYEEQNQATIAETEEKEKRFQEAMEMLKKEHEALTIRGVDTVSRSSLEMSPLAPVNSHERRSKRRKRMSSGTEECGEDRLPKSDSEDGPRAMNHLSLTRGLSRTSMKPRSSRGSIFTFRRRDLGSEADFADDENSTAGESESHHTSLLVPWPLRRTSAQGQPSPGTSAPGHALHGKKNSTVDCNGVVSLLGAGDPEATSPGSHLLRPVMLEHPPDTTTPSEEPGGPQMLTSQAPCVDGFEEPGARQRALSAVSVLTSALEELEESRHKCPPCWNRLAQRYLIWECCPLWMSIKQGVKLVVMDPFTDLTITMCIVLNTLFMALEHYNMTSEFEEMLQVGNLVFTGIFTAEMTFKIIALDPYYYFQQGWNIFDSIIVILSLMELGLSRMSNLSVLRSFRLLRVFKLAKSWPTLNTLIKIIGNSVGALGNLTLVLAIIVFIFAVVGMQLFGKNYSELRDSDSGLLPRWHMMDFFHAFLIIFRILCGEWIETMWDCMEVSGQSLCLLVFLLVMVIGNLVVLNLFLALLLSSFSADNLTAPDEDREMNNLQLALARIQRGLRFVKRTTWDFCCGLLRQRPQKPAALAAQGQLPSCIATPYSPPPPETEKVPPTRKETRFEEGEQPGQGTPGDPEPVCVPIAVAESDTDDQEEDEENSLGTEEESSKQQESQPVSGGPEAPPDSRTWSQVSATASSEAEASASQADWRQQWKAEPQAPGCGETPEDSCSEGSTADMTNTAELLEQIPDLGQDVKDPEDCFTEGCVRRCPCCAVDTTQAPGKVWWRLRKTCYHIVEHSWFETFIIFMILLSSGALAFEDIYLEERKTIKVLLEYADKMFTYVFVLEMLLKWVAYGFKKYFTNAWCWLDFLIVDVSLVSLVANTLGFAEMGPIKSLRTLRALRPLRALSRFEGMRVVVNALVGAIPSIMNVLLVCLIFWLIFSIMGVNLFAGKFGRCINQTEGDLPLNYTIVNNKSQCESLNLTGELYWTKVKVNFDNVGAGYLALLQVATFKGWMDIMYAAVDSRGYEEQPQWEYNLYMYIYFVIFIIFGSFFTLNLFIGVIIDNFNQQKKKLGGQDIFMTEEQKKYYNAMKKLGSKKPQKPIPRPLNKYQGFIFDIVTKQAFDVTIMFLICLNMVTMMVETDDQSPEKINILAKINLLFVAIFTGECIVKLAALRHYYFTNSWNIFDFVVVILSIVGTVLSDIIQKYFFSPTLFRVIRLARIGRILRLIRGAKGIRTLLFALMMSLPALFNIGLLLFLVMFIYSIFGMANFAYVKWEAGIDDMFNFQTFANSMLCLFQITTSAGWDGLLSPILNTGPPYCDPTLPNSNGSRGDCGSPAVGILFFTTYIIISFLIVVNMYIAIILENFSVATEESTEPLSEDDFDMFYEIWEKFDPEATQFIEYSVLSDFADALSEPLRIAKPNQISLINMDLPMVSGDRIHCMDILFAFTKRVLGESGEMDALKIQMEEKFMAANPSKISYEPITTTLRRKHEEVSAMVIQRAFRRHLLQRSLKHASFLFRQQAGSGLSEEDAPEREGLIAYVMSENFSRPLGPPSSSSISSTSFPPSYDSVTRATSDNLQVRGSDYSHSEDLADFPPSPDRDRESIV
The nature of data set [8]: Free plasma concentration in rat at 30 mg/kg, po after 2 hrs by ex vivo equilibrium dialysis. Format: ADME, organism-based. The gist of the method:
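Male Sprague–Dawley rats were dosed orally at 1–100 mg/kg, and total plasma concentration was measured at 1 and 2 h. This was multiplied by fraction unbound from ex vivo equilibrium dialysis; mean ± SEM, n = 3 animals.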

Sequence of Voltage-dependent L-type calcium channel subunit alpha-1C (Q13936 whole entry): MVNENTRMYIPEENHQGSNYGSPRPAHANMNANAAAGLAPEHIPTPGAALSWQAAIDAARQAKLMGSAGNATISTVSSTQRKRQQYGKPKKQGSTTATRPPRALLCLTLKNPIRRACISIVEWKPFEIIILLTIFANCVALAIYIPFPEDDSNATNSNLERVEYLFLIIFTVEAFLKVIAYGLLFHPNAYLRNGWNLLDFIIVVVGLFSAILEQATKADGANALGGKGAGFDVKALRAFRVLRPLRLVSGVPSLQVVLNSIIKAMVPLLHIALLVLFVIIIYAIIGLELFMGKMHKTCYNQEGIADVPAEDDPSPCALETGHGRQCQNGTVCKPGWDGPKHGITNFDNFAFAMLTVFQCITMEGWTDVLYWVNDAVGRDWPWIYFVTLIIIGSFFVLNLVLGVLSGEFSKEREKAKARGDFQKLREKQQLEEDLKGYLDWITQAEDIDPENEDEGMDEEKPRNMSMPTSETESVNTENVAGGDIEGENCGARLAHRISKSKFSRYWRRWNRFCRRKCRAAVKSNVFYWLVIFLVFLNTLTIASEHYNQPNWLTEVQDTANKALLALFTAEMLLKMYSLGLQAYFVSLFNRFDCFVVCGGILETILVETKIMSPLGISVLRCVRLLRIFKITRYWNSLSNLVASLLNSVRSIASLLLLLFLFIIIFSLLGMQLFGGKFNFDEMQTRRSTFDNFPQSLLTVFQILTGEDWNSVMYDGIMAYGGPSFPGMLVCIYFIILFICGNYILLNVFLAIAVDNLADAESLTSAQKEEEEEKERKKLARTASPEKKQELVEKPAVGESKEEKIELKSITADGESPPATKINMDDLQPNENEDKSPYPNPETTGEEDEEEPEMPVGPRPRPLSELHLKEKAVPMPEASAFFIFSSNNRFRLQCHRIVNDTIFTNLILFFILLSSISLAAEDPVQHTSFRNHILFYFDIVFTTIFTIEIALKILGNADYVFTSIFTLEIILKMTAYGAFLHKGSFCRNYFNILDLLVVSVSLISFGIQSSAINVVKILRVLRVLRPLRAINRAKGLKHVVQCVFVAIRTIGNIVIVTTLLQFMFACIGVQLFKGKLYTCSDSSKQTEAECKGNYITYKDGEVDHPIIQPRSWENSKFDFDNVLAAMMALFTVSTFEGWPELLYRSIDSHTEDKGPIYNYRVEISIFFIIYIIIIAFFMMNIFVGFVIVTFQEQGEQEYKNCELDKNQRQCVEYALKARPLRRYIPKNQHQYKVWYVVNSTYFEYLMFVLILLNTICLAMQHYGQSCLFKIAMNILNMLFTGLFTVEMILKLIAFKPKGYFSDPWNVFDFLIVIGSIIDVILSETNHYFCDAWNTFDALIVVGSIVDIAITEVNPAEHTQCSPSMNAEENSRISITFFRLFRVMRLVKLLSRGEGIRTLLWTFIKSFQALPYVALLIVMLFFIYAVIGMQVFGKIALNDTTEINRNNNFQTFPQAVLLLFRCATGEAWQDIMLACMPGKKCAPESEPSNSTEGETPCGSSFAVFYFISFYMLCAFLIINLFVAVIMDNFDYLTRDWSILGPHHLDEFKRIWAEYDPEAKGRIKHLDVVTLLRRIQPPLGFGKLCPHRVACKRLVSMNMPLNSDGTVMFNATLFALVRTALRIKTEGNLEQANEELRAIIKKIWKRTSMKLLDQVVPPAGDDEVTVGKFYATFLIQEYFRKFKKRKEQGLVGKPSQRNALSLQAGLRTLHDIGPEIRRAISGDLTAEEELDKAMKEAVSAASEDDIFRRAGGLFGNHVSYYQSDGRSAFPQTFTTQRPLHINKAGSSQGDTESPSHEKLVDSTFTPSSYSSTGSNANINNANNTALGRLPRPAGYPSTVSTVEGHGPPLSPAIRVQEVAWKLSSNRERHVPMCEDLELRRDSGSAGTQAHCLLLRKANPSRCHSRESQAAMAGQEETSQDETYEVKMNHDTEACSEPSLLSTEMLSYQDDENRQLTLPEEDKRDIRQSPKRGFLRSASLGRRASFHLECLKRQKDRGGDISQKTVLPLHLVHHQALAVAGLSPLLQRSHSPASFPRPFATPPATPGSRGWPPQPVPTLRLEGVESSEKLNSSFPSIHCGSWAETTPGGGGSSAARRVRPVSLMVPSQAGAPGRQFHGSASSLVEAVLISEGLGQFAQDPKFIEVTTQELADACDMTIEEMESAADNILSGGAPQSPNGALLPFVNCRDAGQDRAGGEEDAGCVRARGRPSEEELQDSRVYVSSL

The term inhibition denotes the percentage by which the read-out fell short of the control. A higher inhibition goes with strong suppression. As a reminder, the Cmax is the peak of the concentration-time curve. The term Tmax denotes the time at which the peak concentration occurs. By IC50 is commonly meant the concentration that inhibits the measured activity by half. High values mean a need for much substance, low ones inhibition by little substance. As for `O=C(NC[C@H](c1ccc(Cl)cc1)N1CCOCC1)c1sc(-c2ncccn2)nc1C(F)(F)F`, the inhibition at 30 µM against hERG (KCNH2) came out at 44%. Also, the CLint scaled at 1 µM in data set [1] was 80 mL/min/kg. Besides, in data set [2], the Cmax was 61.6 µM. The “inhibition (INH)” value (in [3]; at Cytochrome P450 1A2; in data set [7]) was “Not Active” in each case. Moreover, at 0.1 µM the inhibition in [4] was 80%. In addition, the Tmax in [5] is 1 h. In data set [6], this compound had an IC50 of 38 nM. Further, the “Cp(f)” value in data set [8] was 556 nM.
